Results on 4 molecules are retold here after ChEMBL document CHEMBL4842320, “Cryptic Biosynthesis of the Berkeleypenostatins from Coculture of Extremophilic Penicillium sp” (J Nat Prod, 2021).

Broadly, the MIC is the lowest concentration found to suppress growth. The term IC50 denotes the midpoint of a concentration-inhibition curve. Low readings indicate greater potency, high ones weaker potency. A word on the inhibition: it is the drop in the measured response relative to a control, in per cent. Low readings indicate little suppression, high ones strong suppression.

Values after ≈ are worked out from the molar mass of the structure shown. Active and inactive are the calls of the source. The rule behind the calls is not given here.

In assay [1] the test system is Staphylococcus aureus. Description: Antibacterial activity against wild-type Staphylococcus aureus assessed as minimum inhibitory concentration by alamar blue dye based broth microdilution method. The assay is classed as functional.
Assay [2] has as its system Staphylococcus aureus. Description: Antibacterial activity against multidrug resistant strains of Staphylococcus aureus assessed as minimum inhibitory concentration by alamar blue dye based broth microdilution method. The assay is classed as functional.
The test system of the next assay is Bacillus anthracis. Put plainly: Antibacterial activity against Bacillus anthracis assessed as minimum inhibitory concentration by alamar blue dye based broth microdilution method. Format: functional.
The next assay concerns the target Stromelysin-1 (Homo sapiens, UniProt P08254). Put plainly: Inhibition of MMP-3 (unknown origin). The procedure, abridged:
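MMP-3 inhibition measured with a commercial MMP-3 drug discovery kit.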

Assay [3] deals with Panel NCI-60 (60 carcinoma cell lines). Description: Anticancer activity against human Panel NCI-60 (60 carcinoma cell lines) assessed as total growth inhibition at 1 to 10 uM measured after 48 hrs by SRB assay. To be noted: dose 1-10 µM. The assay is classed as functional, cell-based. The method, boiled down:
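NCI Developmental Therapeutics Program 60-human-tumour-cell-line five-dose screen, with total growth inhibition (TGI) as the end-point.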
For orientation: In SRB staining, fixed cells bind dye roughly in proportion to their protein.

Assay [4] concerns HPAF-II. Put plainly: Cytotoxicity against human HPAF-II cells assessed as reduction in cell viability at upto 50 uM by MTT assay. The assay is classed as functional, cell-based. To be noted: dose microM <=50. The method, boiled down:
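Vybrant MTT proliferation assay on HPAF-II cells harvested with 0.25% trypsin/0.53 mM EDTA, with viability checked after harvest. Compounds were tested up to 50 μM.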

In assay [5] the test system is HPAF-II. Put plainly: Antiinvasive activity against human HPAF-II cells assessed as reduction in cell invasion at 1.25 uM measured upto 24 hrs by CMFDA dye staining based fluorescence assay. The assay is classed as functional. To be noted: time hrs <=24. The method, boiled down: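 Matrigel-coated invasion inserts with 8 μm pores. HPAF-II cells were harvested, resuspended in serum-free DMEM and labelled with CellTracker CMFDA. Compound was diluted in serum-free DMEM to a final 1.25 μM. Run in triplicate, with untreated cells as control and NNGH as positive control.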

The subject of assay [6] is HPAF-II. Put plainly: Inhibition of cell migration in human HPAF-II cells at 1.25 uM measured upto 24 hrs by CMFDA dye staining based fluorescence assay. The assay is classed as functional. To be noted: time hrs <=24. The procedure, abridged: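 Fluoroblok 96-well insert migration kinetics. HPAF-II cells were harvested at ~80% confluency, resuspended at 5 ×10^5 cells/mL in serum-free DMEM and stained with CellTracker CMFDA. Compound was present at a final 1.25 μM over 24 h. Run in triplicate, with untreated cells as control and NNGH as positive control.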

Stromelysin-1, sequence (P08254 whole entry): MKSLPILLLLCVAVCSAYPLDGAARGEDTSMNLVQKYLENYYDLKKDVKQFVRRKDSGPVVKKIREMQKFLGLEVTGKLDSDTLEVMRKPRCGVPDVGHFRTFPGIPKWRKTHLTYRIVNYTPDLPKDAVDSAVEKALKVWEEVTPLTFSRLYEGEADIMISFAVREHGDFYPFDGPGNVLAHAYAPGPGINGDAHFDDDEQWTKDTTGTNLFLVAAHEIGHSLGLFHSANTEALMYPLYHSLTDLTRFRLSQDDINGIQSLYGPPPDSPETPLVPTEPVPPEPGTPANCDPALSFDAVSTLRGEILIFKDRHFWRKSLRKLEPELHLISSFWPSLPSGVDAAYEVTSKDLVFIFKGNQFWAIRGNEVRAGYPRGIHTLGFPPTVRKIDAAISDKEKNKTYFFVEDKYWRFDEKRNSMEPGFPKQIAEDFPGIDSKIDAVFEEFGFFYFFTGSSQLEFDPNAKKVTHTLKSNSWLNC

As to `CCCCCCC/C=C/[C@@H]1O[C@@]2(O)C(=O)C=C3C[C@H](O[C@@H]4O[C@H](CO)[C@@H](O)[C@H](O)[C@H]4O)C[C@H]3[C@@H]2C=C1C`, the MIC in the assay on Staphylococcus aureus [1], with Staphylococcus aureus [2] and in the assay on Bacillus anthracis was 4 µg/mL (≈ 7.65 µM) each time. In addition, half-maximal inhibition on Stromelysin-1 (IC50) was put at 50 µM. For the same molecule, the result in assay [3] was Active. For the same molecule, the outcome in the assay on HPAF-II [4] and in the assay with HPAF-II [5] was inactive. In the assay with HPAF-II [6], this molecule had an inhibition at 1.25 µM of 30%.

Consider `CCCCCCC/C=C/[C@@H]1O[C@]23C(=O)C[C@@]4(C[C@H](O[C@@H]5O[C@H](CO)[C@@H](O)[C@H](O)[C@H]5O)C[C@H]4[C@@H]2C=C1C)OC3=O`, for which the outcome (in assay [3]; in the assay on HPAF-II [4]; in the assay with HPAF-II [5]) was inactive. In the assay on HPAF-II [6], the inhibition at 1.25 µM came to 30%.

As to `CCCCCCC/C=C/[C@@H]1O[C@@]2(O)C(=O)C=C3C[C@@H](O[C@@H]4O[C@H](CO)[C@@H](O)[C@H](O)[C@H]4O)C[C@H]3[C@@H]2C=C1C`, the MIC with Staphylococcus aureus [1], in the assay on Staphylococcus aureus [2] and with Bacillus anthracis was 17 µg/mL (≈ 32.5 µM) throughout.

`O=C(O)c1cn(C2CC2)c2cc(N3CCNCC3)c(F)cc2c1=O` [CIPROFLOXACIN]: the MIC with Bacillus anthracis came to 0.064 µg/mL (≈ 0.193 µM).
